As usually defined, the Ki is a measure of affinity in units of concentration, obtained from inhibition or displacement. The low end stands for a stronger hold on the target, the high end for a looser hold on the target. One may read the IC50 as the concentration that inhibits the measured activity by half. As a reminder, the Emax is the maximal effect, on the per cent scale that the assay sets. What is called EC50 is the concentration needed to bring the measured effect to its halfway point. A word on the inhibition: it is how much of the control response was suppressed.

Assay [1] is filed under the species Homo sapiens. Put plainly: Selectivity ratio of Ki for human kappa opioid receptor over Ki for human mu opioid receptor.
The species named for assay [2] is Homo sapiens. The assay is described as follows: Selectivity ratio of Ki for human kappa opioid receptor over Ki for human delta opioid receptor.
For assay [3], the target named is Delta-type opioid receptor (Homo sapiens, UniProt P41143). Put plainly: Displacement of [3H]naltrindole from human delta-opioid receptor expressed in CHO cells after 3 hrs by scintillation counting. The assay is classed as cell-based. On the technique in general: Loss of bound radioactivity is the signal in a displacement assay; it reports binding, not function.

Assay [4] has as its target T1, Kappa-type opioid receptor (Homo sapiens, UniProt P41145). Put plainly: Antagonist activity at human kappa-opioid receptor expressed in CHO cells assessed as inhibition of U69593-induced [35S]GTPgammaS binding after 60 mins by scintillation counting. The assay is classed as functional, cell-based.
Assay [5] addresses T2, Mu-type opioid receptor (Homo sapiens, UniProt P35372). The assay is described as follows: biochemical. The assay is classed as cell-based, CHO.
The target in assay [6] is T2, Mu-type opioid receptor. The assay is described as follows: Antagonist activity at human mu-opioid receptor expressed in CHO cells assessed as inhibition of DAMGO-induced [35S]GTPgammaS binding after 60 mins by scintillation counting relative to control. The format is functional, cell-based. The procedure, abridged: (§1)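 Human μ receptor CHO membranes were incubated with 200 nM DAMGO to drive [35S]GTPγS (0.08 nM) binding, with 12 compound concentrations up to 10 μM, in Tris pH 7.4/GDP/MgCl2/EGTA/NaCl buffer, 60 min at 30°C. Nonspecific binding was with 10 μM GTPγS. Samples were filtered and counted.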
Background: GTPγS is a poorly hydrolysed GTP analogue; its binding reports G protein activation.

In assay [7] the target is T2, Mu-type opioid receptor. The assay is described as follows: Agonist activity at human mu-opioid receptor expressed in CHO cells assessed as stimulation of [35S]GTPgammaS binding after 60 mins by scintillation counting relative to control. The format is functional, cell-based. The procedure, abridged: (§2)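 Membranes from CHO cells stably expressing human κ or μ opioid receptor were incubated with 12 compound concentrations in 50 mM Tris-HCl pH 7.4 with 3 μM GDP, 3 mM MgCl2, 0.2 mM EGTA and 100 mM NaCl. [35S]GTPγS was 0.08 nM final, 60 min at 30°C, and 10 μM GTPγS gave nonspecific binding. Samples were filtered and counted. EC50 and Emax (% stimulation over basal) came from three experiments in triplicate.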

In assay [8] the target is T1, Kappa-type opioid receptor. The assay is described as follows: biochemical. The format is cell-based, CHO.
The target in assay [9] is T1, Kappa-type opioid receptor. The assay is described as follows: Antagonist activity at human kappa-opioid receptor expressed in CHO cells assessed as inhibition of U69593-induced [35S]GTPgammaS binding after 60 mins by scintillation counting relative to control. The format is functional, cell-based.
The target of assay [10] is T2, Mu-type opioid receptor. Put plainly: Antagonist activity at human mu-opioid receptor expressed in CHO cells assessed as inhibition of DAMGO-induced [35S]GTPgammaS binding after 60 mins by scintillation counting. The assay is classed as functional, cell-based. The procedure, abridged:
as §1

The target in assay [11] is T1, Kappa-type opioid receptor. Put plainly: Agonist activity at human kappa-opioid receptor expressed in CHO cells assessed as stimulation of [35S]GTPgammaS binding after 60 mins by scintillation counting. The format is functional, cell-based. The procedure, abridged: as §2
The target in assay [12] is T2, Mu-type opioid receptor. The assay is described as follows: Agonist activity at human mu-opioid receptor expressed in CHO cells assessed as stimulation of [35S]GTPgammaS binding after 60 mins by scintillation counting. The format is functional, cell-based. The procedure, abridged:
as §2

In assay [13] the target is T1, Kappa-type opioid receptor. Put plainly: Agonist activity at human kappa-opioid receptor expressed in CHO cells assessed as stimulation of [35S]GTPgammaS binding after 60 mins by scintillation counting relative to control. The assay is classed as functional, cell-based. The method in brief: as §2
Assay [14] addresses T2, Mu-type opioid receptor. The assay is described as follows: Antagonist activity at human mu-opioid receptor expressed in CHO cells assessed as inhibition of DAMGO-induced [35S]GTPgammaS binding at 10 uM after 60 mins by scintillation counting relative to control. The assay is classed as functional, cell-based. The procedure, abridged: as §1
Assay [15] deals with T2, Mu-type opioid receptor. The assay is described as follows: Antagonist activity at human mu-opioid receptor expressed in CHO cells assessed as inhibition of DAMGO-induced [35S]GTPgammaS binding at 10 uM after 60 mins by scintillation counting. The assay is classed as functional, cell-based. The procedure, abridged:
as §1

The source made the active and inactive calls. The calls are words filed in the database; no cut-off is given here.

T1 sequence (P41145 whole entry): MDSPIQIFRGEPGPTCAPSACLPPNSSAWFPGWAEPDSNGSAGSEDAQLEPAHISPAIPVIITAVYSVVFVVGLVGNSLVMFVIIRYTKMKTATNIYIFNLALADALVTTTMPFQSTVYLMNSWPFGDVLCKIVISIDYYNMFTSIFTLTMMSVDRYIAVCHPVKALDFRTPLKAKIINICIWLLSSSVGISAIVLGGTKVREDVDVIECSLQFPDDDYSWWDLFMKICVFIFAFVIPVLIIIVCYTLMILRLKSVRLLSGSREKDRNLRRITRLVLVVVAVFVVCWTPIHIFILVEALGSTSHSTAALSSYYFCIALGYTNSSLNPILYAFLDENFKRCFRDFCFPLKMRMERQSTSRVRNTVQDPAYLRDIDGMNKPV
Sequence of Delta-type opioid receptor (P41143 whole entry): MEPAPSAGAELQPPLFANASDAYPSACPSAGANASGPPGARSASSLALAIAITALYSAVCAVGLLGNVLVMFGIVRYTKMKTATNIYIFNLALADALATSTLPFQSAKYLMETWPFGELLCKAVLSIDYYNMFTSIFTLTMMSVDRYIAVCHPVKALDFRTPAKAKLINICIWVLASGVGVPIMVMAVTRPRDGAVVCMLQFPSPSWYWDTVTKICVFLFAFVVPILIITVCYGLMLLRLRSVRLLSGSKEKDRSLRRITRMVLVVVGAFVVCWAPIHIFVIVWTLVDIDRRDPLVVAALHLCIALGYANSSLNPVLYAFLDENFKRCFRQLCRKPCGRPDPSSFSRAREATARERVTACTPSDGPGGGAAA
T2 sequence (P35372 whole entry): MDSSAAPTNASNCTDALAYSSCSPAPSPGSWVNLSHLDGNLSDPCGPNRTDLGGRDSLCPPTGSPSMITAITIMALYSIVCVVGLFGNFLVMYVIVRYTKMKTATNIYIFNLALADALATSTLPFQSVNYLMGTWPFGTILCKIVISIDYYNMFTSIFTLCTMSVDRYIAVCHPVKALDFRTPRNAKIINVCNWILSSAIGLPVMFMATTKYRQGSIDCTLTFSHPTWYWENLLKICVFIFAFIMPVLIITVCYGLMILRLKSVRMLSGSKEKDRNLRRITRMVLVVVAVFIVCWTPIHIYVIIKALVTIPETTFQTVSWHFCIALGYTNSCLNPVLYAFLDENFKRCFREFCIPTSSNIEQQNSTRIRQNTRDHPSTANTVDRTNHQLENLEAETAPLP

Regarding `Nc1nc2cc3c(cc2s1)C[C@@H]1[C@@H]2CCCC[C@]32CCN1CC1CC1`, the results for the Ratio Ki in the assay filed under Homo sapiens [1] and in the assay filed under Homo sapiens [2] were 31 and 592, respectively.

On to `c1c2c(cc3sc(NCCCCCCCCCCNc4nc5cc6c(cc5s4)C[C@@H]4[C@@H]5CCCC[C@]65CCN4CC4CC4)nc13)C[C@@H]1[C@@H]3CCCC[C@]23CCN1CC1CC1`, for which the Ki came out at 39 nM in assay [3], 2.5 nM on Mu-type opioid receptor [5] and 0.27 nM in assay [8]. The IC50 result was “Not Active” in [4] (cho) and 390 nM at Mu-type opioid receptor [10]. Further, the Ratio Ki in the assay filed under Homo sapiens [1] amounted to 9; in the assay listed under Homo sapiens [2] it was 140. For the same compound, the Imax at Mu-type opioid receptor [6] was 71%. The Emax on Mu-type opioid receptor [7] was determined as 38%; in assay [13] it was 130%. In assay [9], the Imax entry was “inactive”. Also, the EC50 worked out at 7.3 nM in assay [11] and 22 nM at Mu-type opioid receptor [12].

In the case of `O=C(CCCCCCCCC(=O)Nc1nc2cc3c(cc2s1)C[C@@H]1[C@@H]2CCCC[C@]32CCN1CC1CC1)Nc1nc2cc3c(cc2s1)C[C@@H]1[C@@H]2CCCC[C@]32CCN1CC1CC1`, the inhibition constant Ki in [3] is 170 nM; on Mu-type opioid receptor [5] it was 8.8 nM; in [8], 0.37 nM. The IC50 entry in [4] (cho) was “Not Active”. Further, the Ratio Ki in the assay listed under Homo sapiens [1] is 24; in the assay listed under Homo sapiens [2], 460. Also, the maximal effect (Emax) was found to be 25% at Mu-type opioid receptor [7] and 130% in assay [13]. The Imax entry in assay [9] is “inactive”. Besides, at Mu-type opioid receptor [14], the inhibition was 74%. The inhibition entry at Mu-type opioid receptor [15] is “inactive”. Also, the EC50 in assay [11] came to 5.5 nM; on Mu-type opioid receptor [12], 130 nM.

Take `CO[C@@]12CCCC[C@@]13CCN(CC1CCC1)[C@@H]2Cc1ccc(OC(=O)CCCCCCCCC(=O)OCc2ccccc2)cc13`: the Ki in [3] is 14 nM; on Mu-type opioid receptor [5], 0.15 nM; in [8], 0.23 nM. The IC50 is 6.4 nM in assay [4] (read-out: IC50) and 7.6 nM at Mu-type opioid receptor [10]. The Ratio Ki in the assay filed under Homo sapiens [1] amounted to 1; in the assay listed under Homo sapiens [2], 93. Moreover, the Imax on Mu-type opioid receptor [6] was 28%; in assay [9] it was 30%. Besides, the maximum response (Emax) is 54% at Mu-type opioid receptor [7] and 90% in assay [13]. Also, the EC50 worked out at 2.1 nM in assay [11] and 1.7 nM at Mu-type opioid receptor [12].

Regarding `O=C(CCCCCCCCC(=O)Oc1ccc2c(c1)[C@@]13CCCC[C@@]1(O)[C@@H](C2)N(CC1CCC1)CC3)Oc1ccc2c(c1)[C@@]13CCCC[C@H]1[C@@H](C2)N(CC1CCC1)CC3`, the results for the inhibitory constant (Ki) (in [3]; on Mu-type opioid receptor [5]; in assay [8]) were 8 nM, 0.089 nM and 0.073 nM, respectively. The IC50 in [4] (read-out: IC50) was 3.7 nM; at Mu-type opioid receptor [10] it was 3.4 nM. Besides, the Ratio Ki in the assay listed under Homo sapiens [1] was 1; in the assay listed under Homo sapiens [2], 110. In addition, the Imax on Mu-type opioid receptor [6] is 50%; in [9], 23%. For the same compound, the Emax stood at 46% at Mu-type opioid receptor [7] and 100% in assay [13]. For the same compound, the EC50 in assay [11] worked out at 0.84 nM; at Mu-type opioid receptor [12], 1.2 nM.

For `CO[C@@]12CCCC[C@@]13CCN(CC1CCC1)[C@@H]2Cc1ccc(OC(=O)CCCCCCCCC(=O)Oc2ccc4c(c2)[C@@]25CCCC[C@@]2(OC)[C@@H](C4)N(CC2CCC2)CC5)cc13`, the Ki in assay [3] was determined as 13 nM; at Mu-type opioid receptor [5] it was 0.26 nM; in assay [8], 0.37 nM. For the same compound, the IC50 stood at 17 nM in [4] (read-out: IC50) and 260 nM on Mu-type opioid receptor [10]. Also, the Ratio Ki in the assay listed under Homo sapiens [1] came to 1; in the assay filed under Homo sapiens [2] it was 50. For the same compound, the Imax at Mu-type opioid receptor [6] turned out to be 44%; in assay [9], 43%. In addition, the maximal effect (Emax) stood at 42% at Mu-type opioid receptor [7] and 83% in [13]. Besides, the half-maximal effective concentration (EC50) in [11] was determined as 2.4 nM; on Mu-type opioid receptor [12], 1.8 nM.

Regarding `C=CCN1CC[C@]23c4c5ccc(OC(=O)CCCCCCCCC(=O)Oc6ccc7c(c6)[C@@]68CCCC[C@@]6(OC)[C@@H](C7)N(CC6CCC6)CC8)c4O[C@H]2C(=O)CC[C@@]3(O)[C@H]1C5`, the results for the inhibitory constant (Ki) (in assay [3]; on Mu-type opioid receptor [5]; in [8]) were 39 nM, 0.55 nM and 0.14 nM, respectively. The results for the IC50 (in assay [4] (read-out: IC50); on Mu-type opioid receptor [10]) were 7.7 nM and 19 nM, respectively. Moreover, the Ratio Ki in the assay listed under Homo sapiens [1] stood at 4; in the assay filed under Homo sapiens [2], 280. Also, the Imax worked out at 45% on Mu-type opioid receptor [6] and 33% in [9]. Moreover, the values for the Emax (on Mu-type opioid receptor [7]; in assay [13]) were 62% and 80%, respectively. Also, the EC50 in assay [11] is 18 nM; on Mu-type opioid receptor [12] it was 10 nM.

For the compound `CO[C@@]12CCCC[C@@]13CCN(CC1CCC1)[C@@H]2Cc1ccc(O)cc13`, the inhibition constant Ki in assay [3] amounted to 8.1 nM; on Mu-type opioid receptor [5] it was 0.14 nM; in assay [8], 0.2 nM. Besides, the 50% inhibitory concentration (IC50) in [4] (read-out: IC50) is 22 nM; at Mu-type opioid receptor [10], 9.3 nM. The Ratio Ki in the assay filed under Homo sapiens [1] is 1; in the assay listed under Homo sapiens [2], 58. Also, the Imax on Mu-type opioid receptor [6] is 50%; in assay [9] it was 37%. The values for the maximum response (Emax) (at Mu-type opioid receptor [7]; in assay [13]) were 50% and 90%, respectively. In addition, the 50% effective concentration (EC50) in [11] turned out to be 2.8 nM; on Mu-type opioid receptor [12], 3.6 nM.

With `O=C(CCCCCCCCC(=O)Oc1ccc2c(c1)[C@@]13CCCC[C@H]1[C@@H](C2)N(CC1CCC1)CC3)Oc1ccc2c(c1)[C@@]13CCCC[C@H]1[C@@H](C2)N(CC1CCC1)CC3`, the Ratio Ki was found to be 2 in the assay filed under Homo sapiens [1] and 90 in the assay filed under Homo sapiens [2].

With `O=C(/C=C/C(=O)Oc1ccc2c(c1)[C@@]13CCCC[C@H]1[C@@H](C2)N(CC1CCC1)CC3)Oc1ccc2c(c1)[C@@]13CCCC[C@H]1[C@@H](C2)N(CC1CCC1)CC3`, the Ratio Ki was 3 in the assay listed under Homo sapiens [1] and 120 in the assay filed under Homo sapiens [2].

For `C=CCN1CC[C@]23c4c5ccc(OC(=O)CCCCCCCCC(=O)Oc6ccc7c(c6)[C@@]68CCCC[C@@]6(O)[C@@H](C7)N(CC6CCC6)CC8)c4O[C@H]2C(=O)CC[C@@]3(O)[C@H]1C5`, the inhibition constant Ki in [3] came to 35 nM; at Mu-type opioid receptor [5], 0.82 nM; in assay [8], 0.28 nM. In addition, the IC50 worked out at 49 nM in assay [4] (read-out: IC50) and 34 nM at Mu-type opioid receptor [10]. Moreover, the Ratio Ki in the assay filed under Homo sapiens [1] is 3; in the assay listed under Homo sapiens [2], 130. Besides, the Imax on Mu-type opioid receptor [6] stood at 73%; in assay [9], 35%. In addition, the Emax at Mu-type opioid receptor [7] was found to be 19%; in assay [13], 74%. Further, the EC50 in assay [11] amounted to 12 nM; at Mu-type opioid receptor [12] it was 2 nM.

The values are drawn from ChEMBL document CHEMBL1772956, “Synthesis and binding affinity of novel mono- and bivalent morphinan ligands for κ, μ, and δ opioid receptors” (Bioorg Med Chem, 2011).
